This passage reports inhibition in vivo, Activity and IC50 results from ChEMBL document CHEMBL3425458, “Design, synthesis and antitumor activity of triterpenoid pyrazine derivatives from 23-hydroxybetulinic acid” (Eur J Med Chem, 2015).

Molecules are shown by their SMILES.

Data set [1] has as its system B16. Briefly: In vivo antitumor activity against mouse B16 cells xenografted in mouse assessed as tumor growth inhibitory ratio at 30 mg/kg, ip administered after 7 days of tumor transplantation measured at 25th day after tumor inoculation. To be noted: 168 h, route intraperitoneal. It is filed as functional.
The test system of another data set is H22. Briefly: In vivo antitumor activity […] cells xenografted in mouse assessed as tumor growth inhibitory ratio at 30 mg/kg, ip administered after 7 days of tumor transplantation measured at 25th day after tumor inoculation. It is filed as functional. As to conditions: 168 h, route intraperitoneal. A digest of the protocol: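 Mice bearing H22 liver cancer, 10 per group. Test article at 30 mg/kg ip. Vehicle 0.5 mL/mouse iv. Cyclophosphamide 30 mg/kg iv as positive control. Tumor weight recorded to give tumor inhibitory ratio.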
In general terms: A xenograft is tissue or cells of one species grown in another, often human tumour cells in immunodeficient mice.

Data set [2] concerns Mus musculus. The data set is described as follows: Toxicity against mouse xenografted with mouse B16 cells assessed as body weight at 30 mg/kg, ip administered after 7 days of tumor transplantation (reference value: 18.2 to 18.3 gms). Format: organism-based. The arrangement: dose 30 mg/kg, route intraperitoneal. To be noted: in vivo, 168 h.
Data set [3] has as its system Mus musculus. Briefly: Toxicity against mouse xenografted […] cells assessed as body weight at 30 mg/kg, ip administered after 7 days of tumor transplantation (reference value: 18.1 to 18.6 gms). It is filed as organism-based. Details: dose 30 mg/kg, route intraperitoneal. As to conditions: in vivo, 168 h. A digest of the protocol:
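H22 liver cancer-bearing mice, 10 per group at start and end. Test article given ip at 30 mg/kg, with a vehicle group (0.5 mL/mouse, iv). Body weight was recorded at start and at end, alongside tumor weight.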

A short description of data set [4]: Antiproliferative activity against human HL60 cells assessed as growth inhibition after 72 hrs by MTT assay. Format: functional, cell-based. To be noted: HL-60, 72 h. A digest of the protocol:
(§1)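 Values are mean ± S.D. from three different experiments, each performed in triplicate.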

Data set [5] concerns B16. The data set is described as follows: Antiproliferative activity against mouse B16 cells assessed as growth inhibition after 72 hrs by MTT assay. Format: functional, cell-based. To be noted: B16, 72 h. A digest of the protocol:
(§2)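 IC50 is the concentration inhibiting 50% cell growth. Values are mean ± S.D. from three different experiments, each performed in triplicate.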

A short description of data set [6]: Antiproliferative activity against human SF763 cells assessed as growth inhibition after 72 hrs by MTT assay. It is filed as functional, cell-based. To be noted: SF763, 72 h. A digest of the protocol:
as §1
Background: Formazan colour is commonly taken as a measure of viable cells.

Another data set concerns HeLa. The data set is described as follows: Antiproliferative activity against human HeLa cells assessed as growth inhibition after 72 hrs by MTT assay. Format: functional, cell-based. A digest of the protocol:
as §2

Data set [7] in a line: Antiproliferative activity against human Bel7402 cells assessed as growth inhibition after 72 hrs by MTT assay. To be noted: Bel-7402, 72 h. Format: functional, cell-based. A digest of the protocol: as §2

Usually inhibition in vivo stands for the share of the control response that was lost under treatment. As for `C=C(C)[C@@H]1CC[C@]2(C(=O)O)CC[C@]3(C)[C@H](CC[C@@H]4[C@@]5(C)CC[C@H](O)[C@@](C)(CO)[C@@H]5CC[C@]43C)[C@@H]12`, the inhibition in vivo at 30 mg/kg came to 32.4% with B16 [1] and 27.8% with H22. Also, the figures for the Activity with Mus musculus [2] and in the data set with Mus musculus [3] were 26.7 g and 26.1 g, respectively.
Usually IC50 stands for the concentration needed to halve the response being measured. In the case of `C=C(C)[C@@H]1CC[C@]2(C(=O)OCc3ccccc3)CC[C@]3(C)[C@H](CC[C@@H]4[C@@]5(C)Cc6nccnc6[C@@](C)(CO)[C@@H]5CC[C@]43C)[C@@H]12`, the IC50 in data set [4] was determined as 18.9 µM; in the data set on B16 [5], 8.56 µM; in data set [6], 9.54 µM; with HeLa, 12.8 µM; in data set [7], 10.1 µM.
Taken in the same sequence, the figures for `C=C(C)[C@@H]1CC[C@]2(C(=O)O)CC[C@]3(C)[C@H](CC[C@@H]4[C@@]5(C)Cc6nccnc6[C@@](C)(COC(C)=O)[C@@H]5CC[C@]43C)[C@@H]12` were 20.4 µM, 9.9 µM, 11.1 µM, 14.6 µM and 16.8 µM.
Consider `C=C(C)[C@@H]1CC[C@]2(C(=O)O)CC[C@]3(C)[C@H](CC[C@@H]4[C@@]5(C)Cc6nccnc6[C@@](C)(CO)[C@@H]5CC[C@]43C)[C@@H]12`, for which the IC50 in data set [4] is 24.1 µM; in the data set on B16 [5], 14.9 µM; in data set [6] it was 15.4 µM; in the data set on HeLa, 19.6 µM; in data set [7], 19.1 µM.
Consider `C=C(C)[C@@H]1CC[C@]2(C(=O)OCC)CC[C@]3(C)[C@H](CC[C@@H]4[C@@]5(C)Cc6nccnc6[C@@](C)(CO)[C@@H]5CC[C@]43C)[C@@H]12`, for which the IC50 in [4] was determined as 22.5 µM; in the data set on B16 [5], 9.97 µM; in data set [6], 10 µM; in the data set on HeLa, 15.1 µM; in data set [7], 14.8 µM.
For `C=C(C)[C@@H]1CC[C@]2(C(=O)OCCO)CC[C@]3(C)[C@H](CC[C@@H]4[C@@]5(C)Cc6nccnc6[C@@](C)(CO)[C@@H]5CC[C@]43C)[C@@H]12`, the IC50 stood at 23.6 µM in data set [4]; 13.1 µM in the data set on B16 [5]; 13.5 µM in [6]; 20.7 µM with HeLa; 17.4 µM in [7].
The matching figures for `C=CCOC(=O)[C@]12CC[C@@H](C(=C)C)[C@@H]1[C@H]1CC[C@@H]3[C@@]4(C)Cc5nccnc5[C@@](C)(CO)[C@@H]4CC[C@@]3(C)[C@]1(C)CC2`: 19.1 µM, 8.98 µM, 8.62 µM, 11 µM and 11.9 µM.
With `C=C(C)[C@@H]1CC[C@]2(C(=O)OCC(=O)OCC)CC[C@]3(C)[C@H](CC[C@@H]4[C@@]5(C)Cc6nccnc6[C@@](C)(CO)[C@@H]5CC[C@]43C)[C@@H]12`, the IC50 stood at 23.6 µM in data set [4]; 11.3 µM in the data set with B16 [5]; 13.1 µM in [6]; 17 µM in the data set on HeLa; 17 µM in data set [7].
For `C=C(C)[C@@H]1CC[C@]2(C(=O)OCc3ccc(-c4ccccc4C#N)cc3)CC[C@]3(C)[C@H](CC[C@@H]4[C@@]5(C)Cc6nccnc6[C@@](C)(CO)[C@@H]5CC[C@]43C)[C@@H]12`, the concentration for half-maximal inhibition (IC50) in data set [4] was 11.7 µM; with B16 [5] it was 7.15 µM; in data set [6], 5.63 µM; in the data set on HeLa, 9.32 µM; in data set [7], 9.37 µM.
Take `C=C(C)[C@@H]1CC[C@]2(C(=O)O[C@@H]3O[C@H](CO)[C@@H](O)[C@H](O)[C@H]3O)CC[C@]3(C)[C@H](CC[C@@H]4[C@@]5(C)Cc6nccnc6[C@@](C)(CO)[C@@H]5CC[C@]43C)[C@@H]12`: the concentration for half-maximal inhibition (IC50) in data set [4] was determined as 21.1 µM; in the data set with B16 [5], 12.8 µM; in data set [6], 11 µM; in the data set on HeLa, 15.9 µM; in data set [7] it was 17.7 µM.
Taken in the same sequence, the figures for `C=C(C)[C@@H]1CC[C@]2(C(=O)OCC(=O)O)CC[C@]3(C)[C@H](CC[C@@H]4[C@@]5(C)Cc6nccnc6[C@@](C)(CO)[C@@H]5CC[C@]43C)[C@@H]12` were 19.5 µM, 9.41 µM, 8.86 µM, 10.1 µM and 13.1 µM.
Taken in the same sequence, the figures for `C=C(C)[C@@H]1CC[C@]2(C(=O)NCC(=O)OC)CC[C@]3(C)[C@H](CC[C@@H]4[C@@]5(C)Cc6nccnc6[C@@](C)(COC(C)=O)[C@@H]5CC[C@]43C)[C@@H]12` were 14.7 µM, 8.08 µM, 9.26 µM, 10.9 µM and 11.1 µM.
Consider `C=C(C)[C@@H]1CC[C@]2(C(=O)OCCO)CC[C@]3(C)[C@H](CC[C@@H]4[C@@]5(C)Cc6nccnc6[C@@](C)(COC(C)=O)[C@@H]5CC[C@]43C)[C@@H]12`, for which the IC50 in data set [4] came to 22.2 µM; with B16 [5] it was 12.1 µM; in data set [6] it was 13 µM; in the data set on HeLa, 17.5 µM; in data set [7], 15.7 µM.
Turning to `C=C(C)[C@@H]1CC[C@]2(C(=O)Oc3ccc(C#N)cc3)CC[C@]3(C)[C@H](CC[C@@H]4[C@@]5(C)Cc6nccnc6[C@@](C)(COC(C)=O)[C@@H]5CC[C@]43C)[C@@H]12`, the half-maximal inhibitory concentration (IC50) in [4] worked out at 10.2 µM; in the data set with B16 [5] it was 6.02 µM; in data set [6] it was 5.77 µM; with HeLa, 7.91 µM; in [7], 8.09 µM.
Regarding `O=P1(N(CCCl)CCCl)NCCCO1` (centres undefined) [CYCLOPHOSPHAMIDE ANHYDROUS], the inhibition in vivo at 30 mg/kg in the data set with H22 was 53.7%. Besides, the Activity with Mus musculus [3] was 25.7 g.
For `COc1cccc2c1C(=O)c1c(O)c3c(c(O)c1C2=O)C[C@@](O)(C(=O)CO)C[C@@H]3O[C@H]1C[C@H](N)[C@H](O)[C@H](C)O1` [DOXORUBICIN], the IC50 in [7] stood at 0.22 µM.
Consider `O=c1[nH]cc(F)c(=O)[nH]1` [FLUOROURACIL], for which, in the data set with B16 [1], the inhibition in vivo at 30 mg/kg was determined as 70.3%. Besides, the Activity in the data set on Mus musculus [2] was 26.2 g.
